We go through 2 molecules from ChEMBL document CHEMBL4007450, “Development of 1,2,4-Oxadiazoles as Potent and Selective Inhibitors of the Human Deacetylase Sirtuin 2: Structure-Activity Relationship, X-ray Crystal Structure, and Anticancer Activity” (J Med Chem, 2017).

For experiment [1], the target named is NAD-dependent protein deacylase sirtuin-5, mitochondrial (Homo sapiens) (UniProt Q9NXA8). The experiment can be described thus: Inhibition of human SIRT5 (34 to 302 residues) deacetylase activity expressed in Escherichia coli using Prx1 peptide as substrate up to 100 uM after 45 mins in presence of NAD+ by pNCA/GDH-based microplate spectrophotometric analysis.
NAD-dependent protein deacylase sirtuin-5, mitochondrial (Homo sapiens), sequence (Q9NXA8 37-310 limits assumed): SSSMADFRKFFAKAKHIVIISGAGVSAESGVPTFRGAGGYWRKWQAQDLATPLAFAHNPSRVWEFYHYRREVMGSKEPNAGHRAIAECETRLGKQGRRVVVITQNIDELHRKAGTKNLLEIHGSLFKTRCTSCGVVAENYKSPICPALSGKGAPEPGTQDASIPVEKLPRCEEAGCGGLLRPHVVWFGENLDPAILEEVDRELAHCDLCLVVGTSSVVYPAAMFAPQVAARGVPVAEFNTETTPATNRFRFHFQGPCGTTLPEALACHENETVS

For experiment [2], the system named is KARPAS-299. The experiment is described as follows: Antiproliferative activity against human KARPAS299 cells harboring NPM1/ALK, [t(2;5)(p23;q35)] mutant assessed as cell growth inhibition after 48 hrs by WST1 assay. The experiment is classed as functional, cell-based. To be noted: KARPAS-299, 48 h. An outline of the steps: (§1)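 WST-1 proliferation assay. Cells plated in triplicate at 5×10^3 cells/well and exposed to increasing compound concentrations for 48 h at 37 °C, 5% CO2. WST-1 reagent was then added for 1 h. IC50 was obtained by nonlinear regression of each cell line's dose-response curve.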

For experiment [3], the system named is NB-4. The experiment is described as follows: Antiproliferative activity against human NB4 cells harboring PML-RARalpha [t(15;17)(q22;q12)] mutant assessed as cell growth inhibition after 48 hrs by WST1 assay. The experiment is classed as functional, cell-based. Particulars: NB-4, 48 h. Put shortly: as §1
In experiment [4] the target is T1, NAD-dependent protein deacetylase sirtuin-1 (Homo sapiens) (UniProt Q96EB6).
T1 sequence (whole entry): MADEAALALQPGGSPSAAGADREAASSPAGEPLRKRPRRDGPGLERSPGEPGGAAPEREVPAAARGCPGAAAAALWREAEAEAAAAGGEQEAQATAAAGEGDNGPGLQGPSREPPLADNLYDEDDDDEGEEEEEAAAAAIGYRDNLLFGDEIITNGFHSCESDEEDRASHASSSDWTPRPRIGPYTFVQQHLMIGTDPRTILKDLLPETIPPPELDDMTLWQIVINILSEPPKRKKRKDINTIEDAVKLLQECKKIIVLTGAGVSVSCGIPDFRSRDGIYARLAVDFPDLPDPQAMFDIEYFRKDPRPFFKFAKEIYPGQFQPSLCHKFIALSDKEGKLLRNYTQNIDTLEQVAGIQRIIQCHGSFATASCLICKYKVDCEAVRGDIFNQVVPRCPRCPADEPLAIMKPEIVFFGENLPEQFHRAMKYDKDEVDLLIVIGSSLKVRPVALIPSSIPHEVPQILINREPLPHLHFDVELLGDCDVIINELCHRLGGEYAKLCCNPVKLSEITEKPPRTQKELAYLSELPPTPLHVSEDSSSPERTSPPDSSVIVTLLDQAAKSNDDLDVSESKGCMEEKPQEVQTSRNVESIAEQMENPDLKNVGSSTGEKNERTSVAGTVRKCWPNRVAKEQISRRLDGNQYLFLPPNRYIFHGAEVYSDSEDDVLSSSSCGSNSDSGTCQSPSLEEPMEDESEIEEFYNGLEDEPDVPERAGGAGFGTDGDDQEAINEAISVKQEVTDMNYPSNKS
The experiment is described as follows: Inhibition of human full length SIRT1 activity expressed in Escherichia coli using p53 peptide as substrate up to 100 uM after 45 mins in presence of NAD+ by pNCA/GDH-based microplate spectrophotometric analysis. Put shortly:
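Full-length Sirt1 at 2 µM with p53 peptide RHKacKLMFK as substrate. Activity was measured in the same coupled pNCA/GDH mix as for Sirt2 (α-ketoglutarate, NADPH, Na-phosphate pH 7.8, 3% DMSO), following NADPH oxidation at 340 nm at 20 °C for 45 min. Compounds were tested up to 100 µM.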

For experiment [5], the target named is T2, NAD-dependent protein deacetylase sirtuin-3, mitochondrial (Homo sapiens) (UniProt Q9NTG7).
T2 sequence (whole entry): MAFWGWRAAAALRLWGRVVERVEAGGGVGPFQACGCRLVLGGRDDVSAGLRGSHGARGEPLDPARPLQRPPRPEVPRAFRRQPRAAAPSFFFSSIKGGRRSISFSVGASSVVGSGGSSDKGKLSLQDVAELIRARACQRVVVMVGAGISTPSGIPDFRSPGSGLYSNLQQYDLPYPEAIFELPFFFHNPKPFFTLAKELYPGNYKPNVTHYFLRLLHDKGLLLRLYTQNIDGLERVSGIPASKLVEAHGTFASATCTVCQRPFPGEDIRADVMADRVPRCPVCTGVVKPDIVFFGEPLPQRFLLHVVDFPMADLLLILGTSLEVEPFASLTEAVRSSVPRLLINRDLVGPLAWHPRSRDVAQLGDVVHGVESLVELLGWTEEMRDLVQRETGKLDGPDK
The experiment is described as follows: Inhibition of human SIRT3 (114 to 380 residues) activity expressed in Escherichia coli using AceCS2 peptide as substrate up to 100 uM after 45 mins in presence of NAD+ by pNCA/GDH-based microplate spectrophotometric analysis. Put shortly: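 Same pNCA/GDH-coupled 340 nm NADPH read-out as the Sirt2 assay, using 20 mM Na-phosphate pH 7.8 with 3% DMSO at 20 °C for 45 min. Sirt3 (114-380) was used at 5 µM with AceCS2 peptide TRSGacKVMR as substrate. Inhibitors were tested up to 100 µM.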

For experiment [6], the system named is U-937. The experiment can be described thus: Induction of apoptosis in human U937 cells assessed as pre-G1 accumulation at 50 uM after 48 hrs by propidium iodide staining-based FACS analysis. The experiment is classed as functional. An outline of the steps: (§2)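 Leukemia cells (U937, NB4, HL-60, K562) were grown in RPMI-1640 with 10% FBS, 2 mM L-glutamine and antibiotics, then treated for 48 h at 5, 10, 25 and 50 μM. 2.5×10^5 cells were stained 30 min in the dark in hypotonic PI buffer (0.1% Triton X-100, 0.1% citrate, 50 µg/mL PI, RNase A). Apoptosis was scored as pre-G1 content by flow cytometry. Duplicates, mean ± SD.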

For experiment [7], the system named is HL-60. The experiment is described as follows: Antiproliferative activity against human p53 deficient HL60 cells assessed as cell growth inhibition after 48 hrs by WST1 assay. The experiment is classed as functional, cell-based. Particulars: HL-60, 48 h. An outline of the steps: as §1
Experiment [8] has as its system NB-4. The experiment is described as follows: Induction of apoptosis in human NB4 cells assessed as pre-G1 accumulation at 10 uM after 48 hrs by propidium iodide staining-based FACS analysis. The format is functional, cell-based. An outline of the steps:
as §2

Experiment [9] concerns MV4-11. The experiment can be described thus: Antiproliferative activity against human MV4-11 cells harboring FLT3-ITD [t(4;11)(q21;q23)], MLL/MLLT2(AF4) mutant assessed as cell growth inhibition after 48 hrs by WST1 assay. The format is functional, cell-based. Particulars: MV4-11, 48 h. Put shortly:
as §1

Experiment [10] has as its system Kasumi 1. The experiment is described as follows: Antiproliferative activity against human Kasumi-1 cells harboring AML1-ETO [t(8:21)] mutant assessed as cell growth inhibition after 48 hrs by WST1 assay. The experiment is classed as functional, cell-based. Particulars: Kasumi 1, 48 h. Put shortly: as §1
In experiment [11] the target is NAD-dependent protein deacylase sirtuin-5, mitochondrial (Homo sapiens) (UniProt Q9NXA8). The experiment can be described thus: Inhibition of human SIRT5 (34 to 302 residues) desuccinylase activity expressed in Escherichia coli using peptide as substrate up to 100 uM after 45 mins in presence of NAD+ by pNCA/GDH-based microplate spectrophotometric analysis.
Experiment [12] is described as follows: Antiproliferative activity against human IMS-M2 cells harboring NPM1c+ assessed as cell growth inhibition after 48 hrs by WST1 assay. The format is functional, cell-based. To be noted: IMS-M2, 48 h. Put shortly: as §1
The subject of experiment [13] is OCI-AML-3. The experiment can be described thus: Antiproliferative activity against human OCI-AML3 cells harboring NPM1c+, DNMT3A R882C mutant assessed as cell growth inhibition after 48 hrs by WST1 assay. The format is functional, cell-based. Particulars: OCI-AML-3, 48 h. An outline of the steps: as §1
In experiment [14] the test system is U-937. The experiment can be described thus: Effect on cell cycle arrest in human U937 cells at 25 uM after 48 hrs by propidium iodide staining-based FACS analysis. The format is functional.
The subject of experiment [15] is OCI-AML2. The experiment can be described thus: Antiproliferative activity against human OCI-AML2 cells harboring DNMT3A R635W mutant assessed as cell growth inhibition after 48 hrs by WST1 assay. The format is functional, cell-based. To be noted: OCI-AML2, 48 h. Put shortly: as §1
Experiment [16] has as its system U-937. The experiment can be described thus: Antiproliferative activity against human U937 cells harboring p53+/- assessed as cell growth inhibition after 48 hrs by WST1 assay. Particulars: U-937, 48 h. The format is functional, cell-based. An outline of the steps: as §1
The target in experiment [17] is T3, NAD-dependent protein deacetylase sirtuin-2 (Homo sapiens, UniProt Q8IXJ6).
T3 sequence (Q8IXJ6 whole entry): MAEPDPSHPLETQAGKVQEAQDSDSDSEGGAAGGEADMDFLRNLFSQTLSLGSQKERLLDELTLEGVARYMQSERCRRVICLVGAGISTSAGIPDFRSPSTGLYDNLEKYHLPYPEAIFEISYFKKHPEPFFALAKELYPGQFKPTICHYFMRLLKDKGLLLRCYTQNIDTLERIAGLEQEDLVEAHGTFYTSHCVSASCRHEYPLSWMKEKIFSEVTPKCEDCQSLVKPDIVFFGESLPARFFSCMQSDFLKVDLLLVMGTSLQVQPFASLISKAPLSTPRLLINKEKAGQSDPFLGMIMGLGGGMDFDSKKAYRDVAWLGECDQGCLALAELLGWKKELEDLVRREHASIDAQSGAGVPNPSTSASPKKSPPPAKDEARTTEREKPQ

Experiment [18] deals with U-937. The experiment is described as follows: Induction of apoptosis in human U937 cells assessed as pre-G1 accumulation at 25 uM after 48 hrs by propidium iodide staining-based FACS analysis. The experiment is classed as functional. An outline of the steps: as §2
Experiment [19] has as its system NB-4. The experiment is described as follows: Induction of apoptosis in human NB4 cells assessed as pre-G1 accumulation at 50 uM after 48 hrs by propidium iodide staining-based FACS analysis. The experiment is classed as functional. An outline of the steps:
as §2

In experiment [20] the test system is MDA-MB-231. The experiment can be described thus: Induction of apoptosis in human MDA-MB-231 cells assessed as pre-G1 accumulation at 50 uM after 48 hrs by propidium iodide staining-based FACS analysis. The format is functional. An outline of the steps:
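MDA-MB-231 breast cancer cells were grown in DMEM with 10% FBS, 2 mM L-glutamine and antibiotics, then exposed for 48 h at 5, 10, 25 or 50 μM. 2.5×10^5 cells were stained in hypotonic buffer with 50 µg/mL PI, 0.1% Triton X-100, 0.1% citrate and RNase A for 30 min in the dark. Pre-G1 fraction was measured by flow cytometry. Biological duplicates, mean ± SD.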

Active and inactive are the calls of the source. The rule behind the calls is not given here.

For `BrCCCc1nc(-c2ccc(Br)cc2)no1`, the inhibition entry in experiment [1], in experiment [4], in [5] and in [11] was “inactive” each time. The IC50 is 25 µM in [2]; 49 µM in experiment [3]; 100 µM in experiment [7]; 38 µM in experiment [9]; 56 µM in experiment [10]; 100 µM in experiment [12]. In addition, the results for the IC50 in [13], in [15] and in experiment [16] were 66 µM, 85 µM and greater than 100 µM, respectively. Further, the Activity in experiment [6] is greater than 80%. Besides, the outcome in [8] was Active. Also, the result in experiment [14] was inactive.
With `Fc1ccc(-c2noc(CCCBr)n2)cc1`, the half-inhibitory concentration (IC50) in experiment [17] was 19.8 µM. For the same molecule, the Activity in [18] is given as 11.1 - 37.1%; in experiment [19], 30 - 40%; in experiment [20] it was 30 - 40%.
